In ChEMBL document CHEMBL4118021, “Studies of TAK1-centered polypharmacology with novel covalent TAK1 inhibitors” (Bioorg Med Chem, 2017):

What was measured:
Type in all cases: cell-based
[1] = biological target: T1, Serine/threonine-protein kinase TAO1 (Homo sapiens) (UniProt Q7L7X3); assay: Inhibition of TAO1 in human SKCO1 cells at 1 uM after 4 hrs using biotin labeled DIKAGNILLTEPGQVK probe by mass-spectrometric analysis relative to control
T1 sequence (whole entry): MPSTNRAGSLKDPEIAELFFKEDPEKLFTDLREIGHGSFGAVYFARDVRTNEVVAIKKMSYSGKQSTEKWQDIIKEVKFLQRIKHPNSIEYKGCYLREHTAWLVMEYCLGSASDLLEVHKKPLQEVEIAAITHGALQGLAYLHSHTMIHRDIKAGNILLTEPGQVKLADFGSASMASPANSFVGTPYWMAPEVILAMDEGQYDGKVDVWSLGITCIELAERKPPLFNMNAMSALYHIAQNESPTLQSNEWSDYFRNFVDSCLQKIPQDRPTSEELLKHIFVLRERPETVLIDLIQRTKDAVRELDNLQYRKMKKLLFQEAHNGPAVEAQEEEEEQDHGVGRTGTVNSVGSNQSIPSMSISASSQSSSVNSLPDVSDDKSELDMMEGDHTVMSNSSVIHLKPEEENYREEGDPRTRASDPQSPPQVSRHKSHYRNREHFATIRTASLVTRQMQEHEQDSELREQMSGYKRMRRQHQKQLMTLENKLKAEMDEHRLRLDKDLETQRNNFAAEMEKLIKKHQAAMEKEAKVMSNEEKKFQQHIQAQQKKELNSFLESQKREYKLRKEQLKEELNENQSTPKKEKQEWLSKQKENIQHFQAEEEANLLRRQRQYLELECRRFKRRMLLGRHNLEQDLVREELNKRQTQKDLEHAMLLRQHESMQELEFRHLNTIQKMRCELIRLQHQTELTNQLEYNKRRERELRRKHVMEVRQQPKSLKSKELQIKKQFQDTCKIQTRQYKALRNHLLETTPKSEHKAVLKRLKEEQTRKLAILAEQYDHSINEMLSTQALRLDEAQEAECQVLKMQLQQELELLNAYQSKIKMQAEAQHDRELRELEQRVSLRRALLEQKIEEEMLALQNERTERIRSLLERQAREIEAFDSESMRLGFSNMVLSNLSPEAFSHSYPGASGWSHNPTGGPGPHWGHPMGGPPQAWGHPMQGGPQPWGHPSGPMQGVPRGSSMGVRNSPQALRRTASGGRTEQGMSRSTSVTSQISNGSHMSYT
Outline: (§1)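 Live SK-CO-1 cells exposed to compound at 1 μM or DMSO for 4 h (KiNativ). Lysates then labeled with lysine-reactive ATP/ADP-biotin probe, and probe-labeled kinase peptides quantified by mass spectrometry. Percent inhibition of probe-dependent recovery calculated relative to DMSO-treated cells.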

[2] = biological target: Mitogen-activated protein kinase kinase kinase kinase 1 (Homo sapiens) (UniProt Q92918); assay: Inhibition of HPK1 in human SKCO1 cells at 1 uM after 4 hrs using biotin labeled DIKGANILINDAGEVR probe by mass-spectrometric analysis relative to control
Mitogen-activated protein kinase kinase kinase kinase 1 (Homo sapiens), sequence (Q92918 whole entry, looked up): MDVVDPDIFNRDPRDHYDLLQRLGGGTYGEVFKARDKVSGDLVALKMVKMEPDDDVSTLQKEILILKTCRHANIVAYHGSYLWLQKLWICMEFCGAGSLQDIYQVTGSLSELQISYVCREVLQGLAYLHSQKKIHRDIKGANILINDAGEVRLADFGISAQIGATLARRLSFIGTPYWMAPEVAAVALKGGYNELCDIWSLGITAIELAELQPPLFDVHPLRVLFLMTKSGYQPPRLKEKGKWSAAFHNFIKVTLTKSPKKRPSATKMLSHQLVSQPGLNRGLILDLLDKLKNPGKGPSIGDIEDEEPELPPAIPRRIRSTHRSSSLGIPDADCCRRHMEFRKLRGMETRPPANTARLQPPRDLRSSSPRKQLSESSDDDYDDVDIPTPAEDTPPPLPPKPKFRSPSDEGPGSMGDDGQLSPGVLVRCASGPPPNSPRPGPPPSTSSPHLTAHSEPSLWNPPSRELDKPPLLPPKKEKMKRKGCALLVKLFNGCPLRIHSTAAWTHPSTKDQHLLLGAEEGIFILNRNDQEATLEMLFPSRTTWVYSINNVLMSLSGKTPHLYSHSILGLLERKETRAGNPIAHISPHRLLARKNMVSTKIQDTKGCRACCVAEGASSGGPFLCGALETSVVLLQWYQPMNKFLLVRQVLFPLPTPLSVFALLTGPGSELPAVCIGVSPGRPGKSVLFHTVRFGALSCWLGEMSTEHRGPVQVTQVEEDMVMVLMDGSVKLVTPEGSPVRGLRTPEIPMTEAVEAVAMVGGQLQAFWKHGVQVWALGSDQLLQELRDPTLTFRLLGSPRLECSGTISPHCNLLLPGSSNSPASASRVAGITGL

[3] = biological target: T2, Protein kinase C zeta type (Homo sapiens) (UniProt Q05513); assay: Inhibition of PKCz in human SKCO1 cells at 1 uM after 4 hrs using biotin labeled DLKLDNVLLDADGHIK probe by mass-spectrometric analysis relative to control; outline: as §1
T2 sequence (whole entry): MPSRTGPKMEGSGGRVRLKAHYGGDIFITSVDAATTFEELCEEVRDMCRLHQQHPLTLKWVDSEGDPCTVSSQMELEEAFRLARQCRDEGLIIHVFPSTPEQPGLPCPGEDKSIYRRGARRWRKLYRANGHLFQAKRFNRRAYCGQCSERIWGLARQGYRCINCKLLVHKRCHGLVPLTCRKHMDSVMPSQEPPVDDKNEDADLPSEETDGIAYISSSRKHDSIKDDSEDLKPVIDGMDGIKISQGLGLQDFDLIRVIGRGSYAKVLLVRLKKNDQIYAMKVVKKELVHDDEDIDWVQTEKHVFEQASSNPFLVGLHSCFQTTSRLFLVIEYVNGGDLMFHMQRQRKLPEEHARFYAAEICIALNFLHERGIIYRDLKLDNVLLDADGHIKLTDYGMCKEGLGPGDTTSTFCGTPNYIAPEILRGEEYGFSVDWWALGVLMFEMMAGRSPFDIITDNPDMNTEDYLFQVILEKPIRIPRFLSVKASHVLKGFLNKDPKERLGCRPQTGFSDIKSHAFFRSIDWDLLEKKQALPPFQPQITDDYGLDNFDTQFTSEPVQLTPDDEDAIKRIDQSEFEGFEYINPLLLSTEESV

[4] = biological target: Glycogen synthase kinase-3 alpha (Homo sapiens) (UniProt P49840); assay: Inhibition of GSK3A in human SKCO1 cells at 1 uM after 4 hrs using biotin labeled DIKPQNLLVDPDTAVLK probe by mass-spectrometric analysis relative to control
Glycogen synthase kinase-3 alpha (Homo sapiens), sequence (P49840 2-483 limits assumed): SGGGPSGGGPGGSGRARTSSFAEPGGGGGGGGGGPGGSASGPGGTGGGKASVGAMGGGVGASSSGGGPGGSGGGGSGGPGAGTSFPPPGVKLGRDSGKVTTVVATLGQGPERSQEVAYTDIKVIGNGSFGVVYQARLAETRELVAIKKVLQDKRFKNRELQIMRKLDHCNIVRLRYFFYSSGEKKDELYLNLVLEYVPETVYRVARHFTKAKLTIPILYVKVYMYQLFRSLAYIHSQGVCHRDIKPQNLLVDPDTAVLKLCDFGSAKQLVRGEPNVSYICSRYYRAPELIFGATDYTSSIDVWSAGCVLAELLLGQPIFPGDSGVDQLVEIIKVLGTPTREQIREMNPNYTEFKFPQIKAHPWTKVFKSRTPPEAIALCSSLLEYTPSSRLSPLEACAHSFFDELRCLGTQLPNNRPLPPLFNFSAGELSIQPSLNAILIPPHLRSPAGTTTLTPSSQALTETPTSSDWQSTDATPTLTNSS

[5] = biological target: Mitogen-activated protein kinase kinase kinase 4 (Homo sapiens) (UniProt Q9Y6R4); assay: Inhibition of MAP3K4 in human SKCO1 cells at 1 uM after 4 hrs using biotin labeled DIKGANIFLTSSGLIK probe by mass-spectrometric analysis relative to control
Mitogen-activated protein kinase kinase kinase 4 (Homo sapiens), sequence (Q9Y6R4 whole entry): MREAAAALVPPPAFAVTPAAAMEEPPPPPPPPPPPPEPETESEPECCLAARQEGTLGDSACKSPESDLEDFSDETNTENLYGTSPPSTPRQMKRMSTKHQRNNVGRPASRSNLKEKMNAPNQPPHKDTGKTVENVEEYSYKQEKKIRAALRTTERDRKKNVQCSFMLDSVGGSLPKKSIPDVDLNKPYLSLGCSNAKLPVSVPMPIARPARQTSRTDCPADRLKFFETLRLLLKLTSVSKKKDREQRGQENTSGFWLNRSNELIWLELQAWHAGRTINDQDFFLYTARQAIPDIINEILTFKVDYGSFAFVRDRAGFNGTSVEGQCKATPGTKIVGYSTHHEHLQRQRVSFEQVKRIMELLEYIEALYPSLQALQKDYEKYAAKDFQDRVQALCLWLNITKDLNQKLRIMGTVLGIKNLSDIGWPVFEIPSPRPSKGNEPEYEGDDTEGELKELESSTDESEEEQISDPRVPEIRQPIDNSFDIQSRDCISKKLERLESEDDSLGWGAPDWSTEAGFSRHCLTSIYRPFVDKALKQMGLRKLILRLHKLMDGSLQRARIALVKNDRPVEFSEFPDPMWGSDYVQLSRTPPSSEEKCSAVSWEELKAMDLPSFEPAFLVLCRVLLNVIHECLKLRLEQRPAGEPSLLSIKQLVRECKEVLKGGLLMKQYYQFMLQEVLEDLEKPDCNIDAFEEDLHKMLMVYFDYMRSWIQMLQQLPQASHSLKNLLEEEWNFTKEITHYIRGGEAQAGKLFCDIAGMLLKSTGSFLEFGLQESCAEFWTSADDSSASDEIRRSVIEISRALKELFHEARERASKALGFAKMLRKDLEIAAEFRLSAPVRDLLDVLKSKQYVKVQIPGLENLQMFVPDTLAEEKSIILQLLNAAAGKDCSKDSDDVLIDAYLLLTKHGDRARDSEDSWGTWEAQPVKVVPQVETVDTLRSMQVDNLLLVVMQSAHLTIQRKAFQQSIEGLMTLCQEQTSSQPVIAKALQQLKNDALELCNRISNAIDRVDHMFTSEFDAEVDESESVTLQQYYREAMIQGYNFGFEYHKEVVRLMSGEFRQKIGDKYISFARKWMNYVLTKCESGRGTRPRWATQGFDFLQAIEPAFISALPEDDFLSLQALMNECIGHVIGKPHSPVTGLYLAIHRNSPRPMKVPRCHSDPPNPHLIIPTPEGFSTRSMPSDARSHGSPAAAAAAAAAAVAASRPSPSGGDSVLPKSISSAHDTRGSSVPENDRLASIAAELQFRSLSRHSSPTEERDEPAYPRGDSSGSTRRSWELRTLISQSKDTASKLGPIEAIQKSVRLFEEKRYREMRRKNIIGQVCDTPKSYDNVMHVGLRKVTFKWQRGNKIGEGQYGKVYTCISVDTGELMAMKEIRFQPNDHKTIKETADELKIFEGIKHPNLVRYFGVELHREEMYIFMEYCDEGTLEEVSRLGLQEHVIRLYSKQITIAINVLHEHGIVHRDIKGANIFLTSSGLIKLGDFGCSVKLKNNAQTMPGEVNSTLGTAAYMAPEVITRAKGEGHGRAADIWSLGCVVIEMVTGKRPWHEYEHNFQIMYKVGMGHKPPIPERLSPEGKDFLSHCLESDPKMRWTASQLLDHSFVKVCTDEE

[6] = biological target: T3, Dual specificity protein kinase TTK (Homo sapiens) (UniProt P33981); assay: Inhibition of TTK in human SKCO1 cells at 1 uM after 4 hrs using biotin labeled NMLEAVHTIHQHGIVHSDLKPANFLIDGMLK probe by mass-spectrometric analysis relative to control; outline: as §1
T3 sequence (whole entry): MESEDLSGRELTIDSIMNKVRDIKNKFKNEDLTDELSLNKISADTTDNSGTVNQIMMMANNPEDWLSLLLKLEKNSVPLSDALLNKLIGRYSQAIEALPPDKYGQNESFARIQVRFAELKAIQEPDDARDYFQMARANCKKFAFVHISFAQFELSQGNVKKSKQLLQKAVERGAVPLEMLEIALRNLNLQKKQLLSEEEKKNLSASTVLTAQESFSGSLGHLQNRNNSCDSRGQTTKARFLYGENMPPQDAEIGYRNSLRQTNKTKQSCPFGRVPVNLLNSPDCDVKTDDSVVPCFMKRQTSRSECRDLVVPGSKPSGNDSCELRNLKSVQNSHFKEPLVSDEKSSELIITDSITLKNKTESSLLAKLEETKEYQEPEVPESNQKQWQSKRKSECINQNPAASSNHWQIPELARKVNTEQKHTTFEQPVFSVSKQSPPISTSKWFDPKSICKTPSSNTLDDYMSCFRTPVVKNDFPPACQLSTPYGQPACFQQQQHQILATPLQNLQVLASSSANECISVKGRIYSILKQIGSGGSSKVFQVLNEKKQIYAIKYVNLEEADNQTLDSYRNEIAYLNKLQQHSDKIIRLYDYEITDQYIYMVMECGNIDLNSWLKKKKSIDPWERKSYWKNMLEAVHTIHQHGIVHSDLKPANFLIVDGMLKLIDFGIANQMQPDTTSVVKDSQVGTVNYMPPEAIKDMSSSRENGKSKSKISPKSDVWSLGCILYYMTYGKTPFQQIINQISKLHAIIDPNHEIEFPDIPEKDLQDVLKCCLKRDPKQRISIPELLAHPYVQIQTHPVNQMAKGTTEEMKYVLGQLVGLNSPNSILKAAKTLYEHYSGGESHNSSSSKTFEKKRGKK

Compound	inhibition [1] [%]	inhibition [2] [%]	inhibition [3] [%]	inhibition [4] [%]	inhibition [5] [%]	inhibition [6] [%]
COc1cc(O)c2c(c1)/C=C/C[C@H](O)[C@H](O)C(=O)/C=C\C[C@H](C)OC2=O	39.4	77.3	42.1	4.3	17.8	32.5
C=CC(=O)Nc1ccccc1Nc1nc(Nc2ccc(N3CCN(C)CC3)cc2)ncc1Cl	13.1	34.9	14.5	-2.8	63.3	40.6
C=CC(=O)Nc1ccccc1Oc1nc(Nc2cnn(CCOC)c2)ncc1Cl	9.6	72.6	30	15.2	12.9	25.4
